Data: ChEMBL document CHEMBL4052819 (2017)
Values after ≈ are worked out from the molar mass of the structure shown. Active and inactive are the calls of the source. The rule behind the calls is not given here. Non-standard residues stand in square brackets, D forms with d. Residues, ends and D or L forms follow the SMILES beside them. *: point of attachment. Cha = N[C@@H](CC1CCCCC1)C(=O)O; Octanoyl = CCCCCCCC(=O)*; Dab = NCC[C@H](N)C(=O)O

Columns and labels:
[1] = tested on: Escherichia coli; assay: Antibacterial activity against Escherichia coli ATCC 25922 in presence of 100% serum after 24 hrs by broth microdilution method; format: functional; conditions: ATCC 25922, 24 h
Procedure, shortened: (§1)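 Serum stability: compound added to 100% human serum at final 64 μg/mL, held at 37 °C, sampled at 0, 6, 12 and 24 h. […] Residual activity compared with untreated control.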

[2] = tested on: Pseudomonas aeruginosa; assay: Bactericidal activity against Pseudomonas aeruginosa ATCC 27853; format: functional; conditions: read-out: MBC99.9
Procedure, shortened: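 MBC from MIC plates at end point: 50 μL from each well with no visible growth plated on tryptic soy agar and counted. MBC taken as lowest concentration giving ≥99.9% fall in viable count relative to initial inoculum. Three independent experiments, one replicate each.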

[3] = tested on: Acinetobacter baumannii; assay: Potentiation of ampicillin-mediated antibacterial activity against Acinetobacter baumannii ATCC 19606 assessed as decrease in ampicillin MIC at 4 ug/ml by checkerboard method relative to control; format: functional, ATCC 19606 = CIP 70.34 = JCM 6841
[4] = tested on: Escherichia coli; assay: Antibacterial activity against Escherichia coli ATCC 25922 in presence of 100% serum after 12 hrs by broth microdilution method; format: functional; conditions: ATCC 25922, 12 h; procedure, shortened: as §1
[5] = tested on: Staphylococcus aureus; assay: Antibacterial activity against methicillin-resistant Staphylococcus aureus ATCC 43300 after 18 to 20 hrs by broth microdilution method; format: functional
Procedure, shortened: (§2)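 Broth microdilution in tryptic soy broth: 2-fold dilutions mixed 1:1 with ~1.5 × 10^5 CFU/mL bacterial suspension in TSB, final 0.5–32 μg/mL, 37 °C for 18–20 h. MIC = lowest concentration with no visible growth. At least three independent experiments, one replicate each.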

[6] = tested on: Escherichia coli; assay: Antibacterial activity against Escherichia coli ATCC 25922 after 18 to 20 hrs in presence of 95% serum by broth microdilution method; format: functional
Procedure, shortened: (§3)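 Same microdilution with human serum as medium: compound 2-fold diluted in 100% serum, mixed 1:1 with 90% serum holding ~1.5 × 10^5 CFU/mL, giving 95% serum and final 0.5–64 μg/mL. MIC read as no visible growth after incubation as for the broth test.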

[7] = tested on: Klebsiella pneumoniae; assay: Potentiation of erythromycin-mediated antibacterial activity against Klebsiella pneumoniae ATCC 13883 assessed as decrease in erythromycin MIC at 4 ug/ml by checkerboard method relative to control; format: functional
[8] = tested on: Acinetobacter baumannii; assay: Potentiation of rifampicin-mediated antibacterial activity against Acinetobacter baumannii ATCC 19606 assessed as rifampicin MIC at 2 ug/ml by checkerboard method (reference value: 16 ug/ml); format: functional; conditions: ATCC 19606 = CIP 70.34 = JCM 6841
[9] = tested on: Enterococcus faecium; assay: Antibacterial activity against Enterococcus faecium ATCC 19434 after 18 to 20 hrs by broth microdilution method; format: functional
Procedure, shortened: (§4)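 Broth microdilution in tryptic soy broth: 2-fold dilutions mixed 1:1 with ~1.5 × 10^5 CFU/mL inoculum, final 0.5–32 μg/mL; 37 °C, 18–20 h. MIC taken as lowest concentration giving no visible growth. At least three independent experiments, one replicate each.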

[10] = tested on: Escherichia coli; assay: Antibacterial activity against Escherichia coli ATCC 25922 in presence of 100% serum measured immediately post compound addition in serum by broth microdilution method; format: functional; procedure, shortened: as §1
[11] = tested on: Pseudomonas aeruginosa; assay: Antibacterial activity against Pseudomonas aeruginosa ATCC 27853 after 18 to 20 hrs by broth microdilution method; format: functional; procedure, shortened: as §4
[12] = tested on: Klebsiella pneumoniae; assay: Potentiation of rifampicin-mediated antibacterial activity against Klebsiella pneumoniae ATCC 13883 assessed as decrease in rifampicin MIC at 2 ug/ml by checkerboard method relative to control; format: functional
[13] = tested on: Klebsiella pneumoniae; assay: Potentiation of rifampicin-mediated antibacterial activity against Klebsiella pneumoniae ATCC 13883 assessed as rifampicin MIC at 2 ug/ml by checkerboard method (reference value: 16 ug/ml); format: functional
[14] = tested on: Staphylococcus aureus; assay: Antibacterial activity against Staphylococcus aureus ATCC 29213 after 18 to 20 hrs by broth microdilution method; format: functional; procedure, shortened: as §4
[15] = tested on: Escherichia coli; assay: Antibacterial activity against Escherichia coli ATCC 25922 after 18 to 20 hrs by broth microdilution method; format: functional; procedure, shortened: as §4
[16] = tested on: Acinetobacter baumannii; assay: Antibacterial activity against Acinetobacter baumannii ATCC 19606 after 18 to 20 hrs by broth microdilution method; format: functional; conditions: ATCC 19606 = CIP 70.34 = JCM 6841
[17] = tested on: Acinetobacter baumannii; assay: Potentiation of erythromycin-mediated antibacterial activity against Acinetobacter baumannii ATCC 19606 assessed as decrease in erythromycin MIC at 4 ug/ml by checkerboard method relative to control; format: functional, ATCC 19606 = CIP 70.34 = JCM 6841
[18] = tested on: Klebsiella pneumoniae; assay: Potentiation of vancomycin-mediated antibacterial activity against Klebsiella pneumoniae ATCC 13883 assessed as decrease in vancomycin MIC at 4 ug/ml by checkerboard method relative to control; format: functional
[19] = tested on: Acinetobacter baumannii; assay: Potentiation of rifampicin-mediated antibacterial activity against Acinetobacter baumannii ATCC 19606 assessed as decrease in rifampicin MIC at 4 ug/ml by checkerboard method relative to control; format: functional, ATCC 19606 = CIP 70.34 = JCM 6841
[20] = tested on: Klebsiella pneumoniae; assay: Antibacterial activity against Klebsiella pneumoniae ATCC 13883 after 18 to 20 hrs by broth microdilution method; format: functional
[21] = tested on: Acinetobacter baumannii; assay: Potentiation of vancomycin-mediated antibacterial activity against Acinetobacter baumannii ATCC 19606 assessed as decrease in vancomycin MIC at 4 ug/ml by checkerboard method relative to control; format: functional, ATCC 19606 = CIP 70.34 = JCM 6841
[22] = tested on: Acinetobacter baumannii; assay: Potentiation of clarithromycin-mediated antibacterial activity against Acinetobacter baumannii ATCC 19606 assessed as decrease in clarithromycin MIC at 4 ug/ml by checkerboard method relative to control; format: functional, ATCC 19606 = CIP 70.34 = JCM 6841
[23] = tested on: Staphylococcus aureus; assay: Antibacterial activity against Staphylococcus aureus ATCC 29213 after 18 to 20 hrs in presence of 95% serum by broth microdilution method; format: functional; procedure, shortened: as §3
[24] = tested on: Klebsiella pneumoniae; assay: Potentiation of clarithromycin-mediated antibacterial activity against Klebsiella pneumoniae ATCC 13883 assessed as decrease in clarithromycin MIC at 4 ug/ml by checkerboard method relative to control; format: functional
[25] = tested on: Escherichia coli; assay: Antibacterial activity against Escherichia coli ATCC 25922 in presence of 100% serum after 6 hrs by broth microdilution method; format: functional; conditions: ATCC 25922, 6 h; procedure, shortened: as §1
[26] = tested on: Klebsiella pneumoniae; assay: Potentiation of ampicillin-mediated antibacterial activity against Klebsiella pneumoniae ATCC 13883 assessed as decrease in ampicillin MIC at 4 ug/ml by checkerboard method relative to control; format: functional
[27] = tested on: Pseudomonas aeruginosa; assay: Bactericidal activity against Pseudomonas aeruginosa ATCC 27853 after 60 mins in presence of LPS; format: functional
Procedure, shortened: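 P. aeruginosa at ~10^6 CFU/mL in TSB with E. coli O111:B4 LPS (final 10, 25, 50 or 100 μg/mL), then compound at final 16 μg/mL. Incubated 37 °C, 200 rpm, 60 min; survivors counted on TSA. Three independent experiments, one replicate each.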

[28] = tested on: Klebsiella pneumoniae; assay: Antibacterial activity against polymyxin-resistant Klebsiella pneumoniae UAMS-KPPR3 after 18 to 20 hrs by broth microdilution method; format: functional
[29] = tested on: Escherichia coli; assay: Antibacterial activity against polymyxin-resistant Escherichia coli UAMS-ECPR1 after 18 to 20 hrs by broth microdilution method; format: functional; procedure, shortened: as §2
[30] = tested on: Escherichia coli; assay: Antibacterial activity against polymyxin-resistant Escherichia coli AR 0494 expressing mcr1 after 18 to 20 hrs by broth microdilution method; format: functional; procedure, shortened: as §2
[31] = tested on: Escherichia coli; assay: Antibacterial activity against polymyxin-resistant Escherichia coli UAMS-ECPR2 after 18 to 20 hrs by broth microdilution method; format: functional; procedure, shortened: as §2
[32] = tested on: Klebsiella pneumoniae; assay: Antibacterial activity against polymyxin-resistant Klebsiella pneumoniae UAMS-KPPR1 after 18 to 20 hrs by broth microdilution method; format: functional

Molecule | MIC [1] [µg/mL] | MBC [2] [µg/mL] | fold change (FC) [3] | MIC [4] [µg/mL] | MIC [5] [µg/mL] | MIC [6] [µg/mL] | fold change (FC) [7] | MIC [8] [µg/mL] | MIC [9] [µg/mL] | MIC [10] [µg/mL] | MIC [11] [µg/mL] | fold change (FC) [12] | MIC [13] [µg/mL] | MIC [14] [µg/mL] | MIC [15] [µg/mL] | MIC [16] [µg/mL] | fold change (FC) [17] | fold change (FC) [18] | fold change (FC) [19] | MIC [20] [µg/mL] | further results
CC[C@H](C)[C@H](NC(=O)[C@H](CCN)NC(=O)[C@@H](N)CC1CCCCC1)C(=O)N[C@@H](CCN)C(=O)N[C@H](Cc1ccccc1)C(=O)N[C@@H](CC(C)C)C(=O)N[C@@H](CCN)C(=O)N[C@@H](C(=O)N[C@@H](CC(C)C)C(=O)N[C@@H](CO)C(N)=O)C(C)C (H-[Cha][Dab]I[Dab][dF]L[Dab][dV]LS-NH2) | > 32 | 16 to 32 (≈ 14 to 28 µM) | 2 - 4 | > 32 | 32 (≈ 28 µM) | 2 | 512 | 0.0039 to 0.0078 | > 32 | 1 to 2 | 2 to 8 (≈ 1.75 to 7 µM) | >=8192 | 0.0039 | > 32 | 4 to 8 (≈ 3.5 to 7 µM) | ≥ 32 | 64 | 1 | 4096 | 32 (≈ 28 µM) | fold change (FC) [21]: 32 - 64; fold change (FC) [22]: 2048; MIC [23]: > 64 µg/mL; fold change (FC) [24]: 2048 - 4096; MIC [25]: > 32 µg/mL; fold change (FC) [26]: 1
CCCCCCCC(=O)N[C@@H](CCN)C(=O)N[C@H](C(=O)N[C@@H](CCN)C(=O)N[C@H](Cc1ccccc1)C(=O)N[C@@H](CC(C)C)C(=O)N[C@@H](CCN)C(=O)N[C@@H](C(=O)N[C@@H](CC(C)C)C(=O)N[C@@H](CCN)C(N)=O)C(C)C)[C@@H](C)CC (Octanoyl-[Dab]I[Dab][dF]L[Dab][dV]L[Dab]-NH2) | 2 | 16 (≈ 14.2 µM) | 16 - 32 | 1 to 2 | 32 (≈ 28.3 µM) | 2 to 4 | 512 | 0.0019 | 32 (≈ 28.3 µM) | 1 to 2 | 2 to 4 (≈ 1.77 to 3.54 µM) | >=8192 | 0.0019 to 0.0039 | > 32 | 4 to 16 (≈ 3.54 to 14.2 µM) | ≥ 32 | 128 - 256 | 2 | 8192 | > 32 | Activity [27]: inactive; fold change (FC) [21]: 64 - 128; fold change (FC) [22]: 4096 - 8192; MIC [23]: 16 µg/mL; fold change (FC) [24]: 2048; MIC [25]: 2 µg/mL; fold change (FC) [26]: 1
POLYMYXIN B | – | – | – | – | – | – | – | – | – | – | – | – | – | – | – | – | – | – | – | – | MIC [28]: > 32 µg/mL; MIC [29]: 32 µg/mL; MIC [30]: 2 to 8 µg/mL; MIC [31]: 32 µg/mL; MIC [32]: > 32 µg/mL
